Bioassay records (PubChem)
Only some compounds are listed: those with a hit (about 3% of all), similar ones and a draw of the others.
H9c2 protect: myocardial damage modulation in H9c2 cells. H9c2 cardiomyocytes, H2O2 injury protection, ATPLite, 2 h. protection from H2O2 cell death, % at 20 µM. 360,000 tested, 0.63% active;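 active = compounds giving at least 50% protection of heart cells from peroxide-induced death in the single-dose screen, raw or plate-pattern-corrected value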;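 note: 0% = DMSO wells with peroxide and 100% = DMSO wells without peroxide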
Exocytosis inh: blocks lytic granule exocytosis; AID 651702; 360,000 tested, 0.66% active; inhibition, % at 10 µM; TALL-104 LAMP-1 surface exposure, flow cytometry; cells stimulated with thapsigargin and PMA;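 active = inhibition above about 55%, limit read from the data; inconclusive = no clear call, values can overlap the other calls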
HNF4A DNA FP: change in binding of human HNF4 alpha to DNA; P41235; HNF4a-FITC DNA binding, fluorescence polarization, 1 h; activity change, % at 10 µM; 360,000 tested, 0.3% active; in the data active = activity change above about 30%, passing the limit was not always enough
Target sequence (P41235 whole entry, looked up): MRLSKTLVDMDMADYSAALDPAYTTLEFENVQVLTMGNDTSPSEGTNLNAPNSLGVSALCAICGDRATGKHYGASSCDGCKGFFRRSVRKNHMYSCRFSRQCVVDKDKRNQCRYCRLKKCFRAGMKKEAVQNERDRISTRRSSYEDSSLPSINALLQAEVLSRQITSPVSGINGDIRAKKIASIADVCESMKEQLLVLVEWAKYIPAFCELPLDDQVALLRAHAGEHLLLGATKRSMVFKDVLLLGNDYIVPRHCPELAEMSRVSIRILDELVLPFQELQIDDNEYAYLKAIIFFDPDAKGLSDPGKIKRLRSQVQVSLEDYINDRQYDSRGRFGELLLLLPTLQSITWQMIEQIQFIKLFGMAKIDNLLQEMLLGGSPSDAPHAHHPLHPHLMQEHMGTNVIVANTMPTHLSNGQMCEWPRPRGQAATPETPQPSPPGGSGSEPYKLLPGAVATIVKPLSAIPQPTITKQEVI
DSG3 Ab inh: blocks pemphigus antibody binding to human desmoglein-3; AID 588358; binding (percent of control), % at 10 µM; DSG3-coupled beads, scFv-anti-DSG3-GFP binding, flow cytometry; active compounds read low; 310,000 tested, 0.48% active; P32926;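 active = binding more than 3 SD below its plate's average and above zero; inconclusive = below that plate limit but binding exactly zero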;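 note: hits lower antibody fragment binding to DSG3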
Myeloid diff 2: compounds promoting myeloid differentiation | ER-HoxA9 myeloid progenitors, lysozyme-GFP differentiation, flow cytometry | calls only at 10 µM | 360,000 tested, 1% active | AID 624256;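 active = normalized GFP-positive differentiation at or above the plate's own cutoff, the solvent-only control mean plus 3 SD; inconclusive = no clear call, values can overlap the other calls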;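 note: cells exposed to compound for four days before flow analysis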
SENP1 FRET inh: blocks the human SENP1 SUMO protease catalytic domain; inhibition, % at 10 µM; AID 624204; Q9P0U3; 360,000 tested, 0.21% active; recombinant SENP1 catalytic domain, CyPet-SUMO1-YPet FRET cleavage;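 active = inhibition at least 30% at 10 µM, raw YFP signal under a set limit, fluorescence ratio 0.5 to 1.5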;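 note: 0% = enzyme with DMSO and 100% = no enzyme wells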
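Assay system – human recombinant His6-tagged SENP1 catalytic domain enzyme · Input – SENP1 enzyme, 20 pM final · Buffer or medium – Tris pH 8 buffer plus EDTA, NaCl, BME, BSA, NP40, catalase · Schedule – 50 min reaction at room temperature · Technique – FRET read of cyan and yellow fluorescence · Control set – no-enzyme wells low, DMSO-plus-enzyme wells high control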
* hit, by the source's call; i = inactive; u = inconclusive; x = not tested or not shown; + = active, no number.

SMILES	H9c2 protect	Exocytosis inh	HNF4A DNA FP	DSG3 Ab inh	Myeloid diff 2	SENP1 FRET inh
CCN(CC)CCNc1ccc(C)c2sc3ccc(O)cc3c(=O)c12	-15	47	33	98	x	39*
COc1ccccc1NC(=O)c1cc(-c2ccc(C)o2)nc2ccccc12	2	12	1	107	i	-19
CCn1c(NC(=O)c2ccccc2)nc2ccccc21	8	5	8	91	i	3
Cc1ccc(-n2nc3c(=O)n(CCCC(=O)NCc4ccc(C)o4)nc(C)c3c2C)cc1	8	0	3	102	u	1
O=C(Nn1c(COc2ccccc2)nc2ccccc2c1=O)C(Cl)(Cl)Cl	3	79*	3	110	i	1
CC1=CC2=NC(=O)/C(=C\c3ccc(OC(=O)c4ccco4)cc3)C(=N)N2O1	1	5	0	95	i	-82
COc1cccc(Nc2nc(-c3sc(NC(=O)c4ccco4)nc3C)cs2)c1	50*	-2	9	103	i	-23
O=C(Nc1nnc(-c2ccco2)o1)c1ccc(Cl)s1	16	1	3	x	i	1
O/N=C/c1cn(-c2ccccc2)nc1-c1cccnc1	0	-3	-2	103	i	3
CSCCC(C(=O)N(C)CC(=O)Nc1cccc(F)c1)N1C(=O)c2ccccc2C1=O (centres undefined)	13	3	4	113	i	2
CC(C(=O)N1CCOCC1)n1cc([N+](=O)[O-])cn1 (centres undefined)	6	3	1	99	i	2
CC(=O)Nc1cc(-c2nn3c(C)nnc3s2)ccc1C	4	-1	-2	110	i	-2
CCCOc1cccc(C2C(C(=O)c3ccc(C)o3)=C(O)C(=O)N2c2nc(C)c(C(C)=O)s2)c1 (centres undefined)	3	2	14	102	i	-28
COC(=O)[C@]12CCCCC=C1N(Cc1ccc(Cl)cc1Cl)C(=O)[C@H](CC(=O)NCc1cccc(C(F)(F)F)c1)C2	x	-4	-2	x	i	1
COc1cc(Cl)ccc1OC1(C)CCN(Cc2ccc(-c3ccccn3)cc2)C1 (centres undefined)	-7	-4	-1	x	i	2
C[C@H](NC(=O)c1nc[nH]c1C(=O)NCC(=O)OCc1ccccc1)c1ccccc1	84*	-12	0	107	i	-1
CCCNc1c(F)c(F)c2c(C)c3ccccc3nc2c1F	-4	36	-60	115	+	10
COc1ccc(OC)c(/C=N/NC(=S)NCCc2ccccc2)c1	-11	24	1	62*	i	2
Cc1ccccc1OCC(=O)N/N=C/c1cc2ccccc2nc1Cl	-11	0	-3	97	i	-3
Cc1ccc(-c2n[nH]c(=O)c3ccccc23)cc1S(=O)(=O)Nc1ccc(F)cc1	46	52	-2	104	i	0
CCCCNC(=O)C1Cc2cc(S(=O)(=O)N3CCCC3)ccc2N1C(C)=O (centres undefined)	-2	-1	2	104	i	2
Cc1ccc(C)c(S(=O)(=O)NNC(=O)c2sc(NS(=O)(=O)c3ccccc3)nc2C)c1	0	-5	6	106	u	-18
CCC(NC(=O)C(C)NC)C(=O)N1CCCC1C(=O)NC1CCCc2ccccc21 (centres undefined)	-2	-10	0	107	i	4
COC(=O)c1c(NC(=S)NN2CCN(C)CC2)sc2c1CCC(C)C2 (centres undefined)	-12	64*	1	107	i	-4
N=C(N)c1ccc(N=Nc2c(O)ccc3c2[nH]c2ccccc23)cc1	-8	0	99	69*	i	5
SMILES	H9c2 protect	Exocytosis inh	HNF4A DNA FP	DSG3 Ab inh	Myeloid diff 2	SENP1 FRET inh
O=C(O)c1cc(O)c2c(c1)[C@@H]([C@H]1c3cc(C(=O)O)cc(O)c3C(=O)c3c(O[C@@H]4O[C@H](CO)[C@@H](O)[C@H](O)[C@H]4O)cccc31)c1cccc(OC3O[C@H](CO)[C@@H](O)[C@H](O)[C@H]3O)c1C2=O (some centres undefined)	4	3	-87	-1.1*	i	16
O=C(Nc1nc(-c2ccc(F)c(F)c2)cs1)C1=COCCO1	-5	7	0	98	i	4
Cc1ccc(N2C(=O)C3C4C=CC(CNC(=S)N5CCN(c6cccc(C)c6)C(C)C5)(O4)C3C2=O)cc1 (centres undefined)	1	12	-5	83*	i	-1
Cc1ccc(C)c(S(=O)(=O)N(C(=O)c2ccncc2)c2ccc(OC(=O)c3ccncc3)cc2)c1	53*	-3	3	102	i	2
CN(C)c1ccc(C(c2ccc(N(C)C)cc2)C(O)c2ccccc2)cc1 (centres undefined)	3	7	2	x	i	2
Cc1cccc(/C=C2/Sc3ccc(C(=O)NCCCN4CCOCC4)cc3NC2=O)c1	-6	60*	-2	107	i	-5
O=C(NC(Cc1ccccc1)C(=O)O)c1ccccc1 (centres undefined)	3	-1	1	114	i	3
O=C(/C=C1\NC2(CCCC2)Cc2ccccc21)C(=O)N/N=C/c1ccc(O)c(O)c1	102*	23	-6	99	i	4
CCN1/C(=C2\SC(=S)N(Cc3ccccc3)C2=O)Sc2ccccc21	-1	-8	33	91	i	-22
Cc1cccc(N(C(=O)c2snc(C(N)=O)c2N)C(C(=O)NCC2CCCO2)c2ccc(N(C)C)cc2)c1 (centres undefined)	8	97*	3	108	i	-3
CCN1/C(=C/c2ccc3cccc(C)c3[n+]2CC)Sc2ccccc21	-17	76*	107*	184	u	85
COc1ccc(/C=C(\C#N)C(=O)c2c(C)[nH]c3ccccc23)cc1OC	54*	3	2	103	i	-11
CCOc1ccc(N=C(C)c2ccccc2O)cc1	3	-3	1	134	+	0
CCOc1ccc(N(CC)S(=O)(=O)c2ccc3c(c2)n(C)c(=O)c(=O)n3C)cc1	2	-6	-1	-11*	i	2
CC1(C)C[C@@H](O)CC2(C1)C[C@]1(C)CC(O)[C@H]2C(C)(C)C1 (some centres undefined)	-2	-3	9	98	i	-1
O=C1CCSc2c1ccc1ccccc21	-1	-9	0	93	+	-46
Cc1cc(C)n2c(NC3CCCCC3)c(-c3ccccn3)nc2n1	x	-2	3	x	i	23
CN1OC[C@@H]2CN(C(=O)C(C)(C)C)[C@H](c3ccc(-c4cc5ccccc5o4)cc3)C[C@@H]21	4	8	2	61*	i	0
Cc1ccc(S(=O)(=O)N2CCN(C(=S)NCC3CCCO3)CC2)cc1 (centres undefined)	1	-2	-2	99	i	1
COC(=O)CSc1nnc(C)n1-c1ccc(C)cc1	-2	6	-18	103	+	3
